Test results as given in PMC11789357 (Journal of Translational Medicine, 2025).

Columns and labels:
UT-7 cells [1] = assay: CellTiter-Glo cell proliferation / survival assay; assay type: cell-based, human; details: medium without EPO; matched doses 1000 ng/mL (20 nM) vs 4 U/mL, 200 ng/mL (4 nM) vs 0.8 U/mL
BaF3-hEPOR cells = assay: Western blot of EPOR downstream signaling; assay type: cell-based, murine; details: 10 min treatment, monitored 4 days
How it was run: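 They were exposed 10 min, pelleted, and resuspended in EPO-free medium. Lysates were taken at 0 min, 30 min, 1 h, 4 h and 1–4 days. Western blots on 4–20% gels were probed for p-ERK1/2 and p-STAT5.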

[2] = Single-dose PK study in healthy BALB/c mice; assay type: in vivo, mouse; details: SC 0.08 mg/kg single dose
How it was run: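 Female BALB/c mice received a single sc injection of test compound or peptide dimer. Blood was sampled at several times over 14 days, and serum drug level was measured by MSD immunoassay. Mean concentration–time curves gave Tmax, Cmax, t1/2, AUC0-t, AUC0-∞ and MRT.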

UT-7 cells [3] = details: ref [21], [23]; cited from earlier work
[4] = molecular target: EPOR extracellular domain-IgFc construct (UniProt P19235); assay: SPR
UniProt P19235, sequence (P19235 25-250): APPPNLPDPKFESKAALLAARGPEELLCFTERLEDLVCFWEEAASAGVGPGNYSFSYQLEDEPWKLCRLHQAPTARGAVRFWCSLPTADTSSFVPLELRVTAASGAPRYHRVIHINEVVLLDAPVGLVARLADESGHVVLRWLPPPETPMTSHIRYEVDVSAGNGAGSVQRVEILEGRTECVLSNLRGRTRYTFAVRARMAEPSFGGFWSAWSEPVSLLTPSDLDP

**Q.** What does the source list for “rHuEPO (ESPO 3000): recombinant human erythropoietin product ESPO 3000, Kyowa Kirin”?
**A.** UT-7 cell proliferation under continuous treatment (UT-7 cells [1]): maintained cell proliferation over 7 consecutive days of treatment; Phosphorylation levels of ERK1/2 MAPK and STAT5 after withdrawal (BaF3-hEPOR cells): showed a decline

**Q.** For `CC(=O)NCC(=O)NCC(=O)N[C@H](C(=O)N[C@@H](Cc1ccc(O)cc1)C(=O)N[C@@H](CO)C(=O)N[C@H]1CSSC[C@@H](C(=O)N[C@@H](CCCNC(=N)N)C(=O)N2CCC[C@H]2C(=O)N[C@@H](CCC(N)=O)C(=O)N[C@@H](CCCNC(=N)N)C(=O)NCC(=O)NCCC(=O)N[C@@H](CCCCNC(=O)CN(CC(=O)NCCCC[C@H](NC(=O)CCNC(=O)CNC(=O)[C@H](CCCNC(=N)N)NC(=O)[C@H](CCC(N)=O)NC(=O)[C@@H]2CCCN2C(=O)[C@H](CCCNC(=N)N)NC(=O)[C@@H]2CSSC[C@H](NC(=O)[C@H](CO)NC(=O)[C@H](Cc3ccc(O)cc3)NC(=O)[C@@H](NC(=O)CNC(=O)CNC(C)=O)[C@@H](C)O)C(=O)N[C@@H](Cc3c[nH]cn3)C(=O)N[C@@H](Cc3ccccc3)C(=O)NCC(=O)N[C@@H](C)C(=O)N[C@@H](CC(C)C)C(=O)N[C@@H]([C@@H](C)O)C(=O)N[C@@H](Cc3c[nH]c4ccccc34)C(=O)N[C@@H](C(C)C)C(=O)N2)C(N)=O)C(=O)CCN)C(N)=O)NC(=O)[C@H](C(C)C)NC(=O)[C@H](Cc2c[nH]c3ccccc23)NC(=O)[C@H]([C@@H](C)O)NC(=O)[C@H](CC(C)C)NC(=O)[C@H](C)NC(=O)CNC(=O)[C@H](Cc2ccccc2)NC(=O)[C@H](Cc2c[nH]cn2)NC1=O)[C@@H](C)O` [Peptide dimer], which “Phosphorylation levels of ERK1/2 MAPK and STAT5 after withdrawal” value (BaF3-hEPOR cells) is on record?
**A.** showed a decline

**Q.** What about the “Serum concentration” value [2] of the same compound?
**A.** mostly below detection limits

**Q.** Which results are given for “rHuEPO: recombinant human erythropoietin, as cited from literature”?
**A.** Rate of internalization of the rHuEPO-receptor complex (UT-7 cells [3]): 3.6 per hour; Time to lysosomal degradation post-internalization (UT-7 cells [3]): 15 to 20 min

**Q.** With Pegmolesatide (peptide) as the compound, how does the Kd [4] read?
**A.** 0.28 nM
